Experimental findings from paper PMC7688577 (FASEB journal : official publication of the Federation of …, 2020) are described below.

pEC50: −log10 of the molar value.

Experiment [1] has as its target P23H rhodopsin fused with Renilla luciferase (Mus musculus, UniProt P15409, P23H). As to the kind of experiment: Rluc reporter assay in Hek293. Type of experiment: cell-based. The conditions noted are these: for Rluc assay Hek293 (RHO^P23H-Rluc) Efficacy: DMSO = 0%, 1 mM Evans Blue = -100%; for pEC50: read-out: Rluc assay Hek293 (RHO^P23H-Rluc) EC50, 24 h treatment, dose response.

Experiment [2] concerns WT rhodopsin fused with Renilla luciferase. Description: Rluc reporter counter assay in Hek293. The experiment is classed as cell-based, mouse. As to conditions: DMSO = 0%, 1 mM Evans Blue = -100%; NA = no dose response effect. The method, boiled down:
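HEK293 cells stably expressing WT rhodopsin–Rluc, run as the HTS reporter assay: cells spun 300 × g 30 s, cultured overnight at 37 °C, 5% CO2; test compound in DMSO pin-transferred. ViviREN (50 μM solution in PBS) added, 1 h dim light, room temperature; luminescence read. Score = (RLU_compound − RLU_DMSO)/(RLU_DMSO − RLU_Evans Blue) ×100; 10 μM triplicates and dose-response.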

The target in experiment [3] is T1, P23H rhodopsin (Mus musculus, UniProt P15409, P23H). Description: Image-based. The experiment is classed as cell-based. As to conditions: for Image-based assay NIH3T3 (RHO^P23H/GFP) Efficacy: DMSO = 0%, secondary antibody only = -100%; for pEC50: read-out: Image-based assay NIH3T3 (RHO^P23H/GFP) EC50, 24 h treatment, 8-10 doses.
Experiment [4] has as its target T1, P23H rhodopsin. Description: Rhodopsin dot blot of NIH3T3. As to conditions: NIH3T3(RHO^P23H/GFP) cells, 10 μM, 24 h, vs DMSO control. The experiment is classed as cell-based. The method, boiled down: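 NIH3T3(RHO^P23H/GFP) cells were seeded at 2.5 × 10⁴/well in 96-well plates, attached 4 h, then given medium with 2× test compound to reach 10 μM final for 24 h. Cells were PBS-washed and lysed in RIPA with protease inhibitors plus 6 s sonication. Of each well's lysate, 90% was dotted on nitrocellulose, air-dried and probed with 0.1 μg/mL HRP-1D4. Densitometry was normalized to DMSO.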

Experiment [5] relates to RHO transcripts. As to the kind of experiment: qPCR of RHO transcripts in NIH3T3. The experiment is classed as cell-based, mouse. As to conditions: 10 μM; for Rho mRNA level (qPCR): NIH3T3(RHO^P23H/GFP) cells, vs DMSO control; for Rho mRNA level (qPCR) / WT and P23H rhodopsin transcripts in comparison to DMSO control: 24 h. An outline of the steps:
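NIH3T3 cells stably expressing WT or P23H rhodopsin (GFP lines) were seeded in 24-well plates at 2.5×10⁵ cells/well and cultured overnight at 37 °C, 5% CO₂. They were then exposed to test compound in culture medium for 24 h. RNA was precipitated by centrifugation at 12,000×g for 10 min at 4 °C, washed with 75% ethanol, air-dried and dissolved in nuclease-free water before qPCR.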

For experiment [6], the target named is T1, P23H rhodopsin. As to the kind of experiment: Non-radioactive pulse-chase assay in NIH3T3. Type of experiment: cell-based. As to conditions: 10 μM; for Rate of Rho^P23H degradation (Pulse-chase): NIH3T3(RHO^P23H/GFP) cells, 24 h chase, vs DMSO control. The method, boiled down: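 Non-radioactive pulse-chase. Cells (3 × 10⁵/well, 24-well) were grown overnight, starved in Met-free DMEM for 1 h, then pulsed with 50 μM L-AHA for 4 h (50 μM Met as negative control). Chase was 24 h in DMEM with 2 mM Met ± 10 μM test compound. Lysates (200 μg) were clicked with 5 μM BTN-sDIBO for 1 h at 37 °C, immunoprecipitated with 1D4, eluted at pH 2.8, dot-blotted and probed with HRP-streptavidin. Values normalized to DMSO on the same membrane; N=3, unpaired two-tailed t-test.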

Experiment [7] concerns rhodopsin mutants (T4R, P23H, P53R, C110Y, D190N, P267L). The experiment is classed as cell-based, mouse. The conditions noted are these: U2OS cells; T4R, P23H, P53R, C110Y, D190N, P267L mutants. The method, boiled down: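 U2OS stable lines expressed WT or mutant mouse rhodopsin fused to Venus. Cells were transfected with pcDNA3.1 Zeo constructs, kept 48 h in DMEM/10% FBS, then selected with 400 μg/mL Zeocin. Stable cells were treated with test compound at 10 μM and immunostained for rhodopsin.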

Setting [8] is: both NIH3T3(RHO^P23H/GFP) and NIH3T3(RHO^WT/GFP) cells.

As to `CC(O)CN` (stereo not drawn) [CL-004], in experiment [1], the “Rluc assay Hek293 (RHO^P23H-Rluc) Efficacy” value was −68.6% and the pEC50 was 5.80. The “Rluc assay Hek293 (RHO^WT-Rluc) Efficacy” value in experiment [2] is −45.5%. In experiment [3], the “Image-based assay NIH3T3 (RHO^P23H/GFP) Efficacy” value was −70.7% and the pEC50 is 6.33. In experiment [4], the “Rho protein level (Dot blot)” value is listed as “Down”. In addition, the “Rho mRNA level (qPCR)” value in experiment [5] is on record as “Down”. The “WT and P23H rhodopsin transcripts in comparison to DMSO control” value (from here on “WT and P23H rhodopsin transcripts”) in experiment [5] (setting [8]) is listed as “reduced non-selectively”. The “Rate of Rho^P23H degradation (Pulse-chase)” value (from here on “Rate of Rho^P23H degradation”) in experiment [6] is on record as “No Change”.

In the case of `CC(=O)OC(CC(=O)[O-])C[N+](C)(C)C` (stereo not drawn) [CL-001], in experiment [1], the “Rluc assay Hek293 (RHO^P23H-Rluc) Efficacy” value is on record as −69.4% and the pEC50 was 5.96. Moreover, the “Rluc assay Hek293 (RHO^WT-Rluc) Efficacy” value in experiment [2] is listed as −44.3%. Moreover, in experiment [3], the “Image-based assay NIH3T3 (RHO^P23H/GFP) Efficacy” value is −83.6% and the pEC50 is 5.68. The “Rho protein level (Dot blot)” value in experiment [4] is recorded as “Down”. The “Rho mRNA level (qPCR)” value in experiment [5] is “Down”. Besides, the “WT and P23H rhodopsin transcripts” value in experiment [5] (setting [8]) was “reduced non-selectively”. In addition, in experiment [6], the “BTN-AHA labeled P23H rhodopsin at 24 h of chase in comparison to DMSO control” value (from here on “BTN-AHA labeled P23H rhodopsin at 24 h”) is “significantly reduced”. Moreover, the “Immunofluorescence intensities of rhodopsin mutants” value (“Immunofluorescence intensities” for short) in experiment [7] is given as “reduced”.

With `CC(=O)OC(CC(=O)O)C[N+](C)(C)C` (stereo not drawn) [CL-002], in experiment [1], the “Rluc assay Hek293 (RHO^P23H-Rluc) Efficacy” value is recorded as −86.1% and the pEC50 is 5.70. Besides, in experiment [2], the “Rluc assay Hek293 (RHO^WT-Rluc) Efficacy” value is listed as −62.0%. In experiment [3], the “Image-based assay NIH3T3 (RHO^P23H/GFP) Efficacy” value is given as −61.0% and the pEC50 is 5.80. The “Rho protein level (Dot blot)” value in experiment [4] is listed as “Down”. Also, the “Rho mRNA level (qPCR)” value in experiment [5] is listed as “Down”. In addition, in experiment [5] (setting [8]), the “WT and P23H rhodopsin transcripts” value is “reduced non-selectively”. For the same compound, the “BTN-AHA labeled P23H rhodopsin at 24 h” value in experiment [6] is reported as “significantly reduced”. The “Immunofluorescence intensities” value in experiment [7] is “reduced”.

Take `CCn1cnc2c(N)ncnc21` [CL-007]: in experiment [1], the “Rluc assay Hek293 (RHO^P23H-Rluc) Efficacy” value was −72.5% and the pEC50 is 4.89. For the same compound, in experiment [2], the “Rluc assay Hek293 (RHO^WT-Rluc) Efficacy” value was −51.7%. In experiment [3], the “Image-based assay NIH3T3 (RHO^P23H/GFP) Efficacy” value was −72.7% and the pEC50 was 5.54. Besides, the “Rho protein level (Dot blot)” value in experiment [4] is given as “Down”. In experiment [5], the “Rho mRNA level (qPCR)” value is “Down”. In addition, in experiment [5] (setting [8]), the “WT and P23H rhodopsin transcripts” value is recorded as “reduced non-selectively”. Moreover, in experiment [6], the “BTN-AHA labeled P23H rhodopsin at 24 h” value was “significantly reduced”. Also, the “Immunofluorescence intensities” value in experiment [7] is given as “reduced”.

For `O=[N+]([O-])c1ccc(Cl)c([N+](=O)[O-])c1` [CL-006], in experiment [1], the “Rluc assay Hek293 (RHO^P23H-Rluc) Efficacy” value is −66.2% and the pEC50 is 5.77. For the same compound, the “Rluc assay Hek293 (RHO^WT-Rluc) Efficacy” value in experiment [2] was −42.9%. In addition, in experiment [3], the “Image-based assay NIH3T3 (RHO^P23H/GFP) Efficacy” value is recorded as −76.4% and the pEC50 is 5.66. Besides, the “Rho protein level (Dot blot)” value in experiment [4] is given as “Down”. In addition, the “Rho mRNA level (qPCR)” value in experiment [5] is given as “Down”. Also, the “WT and P23H rhodopsin transcripts” value in experiment [5] (setting [8]) is “reduced non-selectively”. Further, the “Rate of Rho^P23H degradation” value in experiment [6] is listed as “No Change”.

Consider `NCC(=O)COP(=O)(O)O` [CL-005], for which, in experiment [1], the “Rluc assay Hek293 (RHO^P23H-Rluc) Efficacy” value is −78.2% and the pEC50 is 5.18. Moreover, in experiment [2], the “Rluc assay Hek293 (RHO^WT-Rluc) Efficacy” value is on record as −57.9%. Besides, in experiment [3], the “Image-based assay NIH3T3 (RHO^P23H/GFP) Efficacy” value is −72.7% and the pEC50 is 5.89. The “Rho protein level (Dot blot)” value in experiment [4] is “Down”. Also, the “Increase of rhodopsin transcripts compared to DMSO control” value in experiment [5] (setting [8]) is “up to 2 fold”. In addition, the “BTN-AHA labeled P23H rhodopsin at 24 h” value in experiment [6] is recorded as “significantly reduced”. Besides, the “Immunofluorescence intensities” value in experiment [7] is recorded as “reduced”.

As for `O=C(O)C1=CC=CC(O)C1O` (stereo not drawn) [CL-003], in experiment [1], the “Rluc assay Hek293 (RHO^P23H-Rluc) Efficacy” value is recorded as −65.3% and the pEC50 was 6.05. Moreover, the “Rluc assay Hek293 (RHO^WT-Rluc) Efficacy” value in experiment [2] is −37.7%. In addition, in experiment [3], the “Image-based assay NIH3T3 (RHO^P23H/GFP) Efficacy” value is reported as −46.1% and the pEC50 is 6.22. Moreover, the “Rho protein level (Dot blot)” value in experiment [4] is reported as “Down”. Moreover, the “Rho mRNA level (qPCR)” value in experiment [5] was “Down”. The “WT and P23H rhodopsin transcripts” value in experiment [5] (setting [8]) was “reduced non-selectively”. Also, the “Rate of Rho^P23H degradation” value in experiment [6] was “No Change”.

For the compound `CCC(C)(O)C(O)C(=O)O` (stereo not drawn) [CL-008], in experiment [1], the “Rluc assay Hek293 (RHO^P23H-Rluc) Efficacy” value was −89.5% and the pEC50 is 6.03. In addition, the “Rluc assay Hek293 (RHO^WT-Rluc) Efficacy” value in experiment [2] was −52.7%. In addition, in experiment [3], the “Image-based assay NIH3T3 (RHO^P23H/GFP) Efficacy” value is reported as −70.1% and the pEC50 was 5.80. The “Rho protein level (Dot blot)” value in experiment [4] is listed as “Down”. Moreover, the “Rho mRNA level (qPCR)” value in experiment [5] is “Down”. For the same compound, the “WT and P23H rhodopsin transcripts” value in experiment [5] (setting [8]) is “reduced non-selectively”. The “Rate of Rho^P23H degradation” value in experiment [6] is recorded as “No Change”.
